# Compound activity (PubChem)
# RAD54 branch: RAD54 (human) branch migration inhibition | Q92698 | RAD54 Holliday junction branch migration, FAM/BHQ fluorescence | inhibition, % at 10.4 µM | 0.14% of 360,000 active;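 active means mean normalized replicate activity at least 40 and at least half of replicates scoring 40 or more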;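 further: inhibitors cause a drop in the FAM fluorescence signal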
# PDI inh: PDI (human) enzyme inhibition; 0.052% of 350,000 active; P07237; inhibition, % at 10 µM; PDI insulin aggregation turbidity, A650, 90 min; AID 588391;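 active means mean inhibition across replicates of 30% or more, whatever share of single replicates reach that level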
# CAL PDZ FP-1: CAL PDZ (human) peptide binding inhibition; Q9HD26; purified CAL PDZ, TMR-peptide fluorescence polarization, 1 h; inhibition, % at 24.9 µM; 0.92% of 300,000 active;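 active means mean inhibition of at least 30% with at least half of replicates also reaching 30%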
# CAL PDZ FP-2: blocks peptide binding to human CAL PDZ domain; inhibition, % at 20 µM; 0.02% of 330,000 active; purified CAL PDZ, TMR-peptide fluorescence polarization, 1 h; AID 504414; Q9HD26;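 active means highest replicate inhibition of at least 40%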
#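 System: tagged CAL PDZ domain. Schedule: 1 h room-temperature incubation prior to read. Signal: fluorescence polarization (mP). Measure: percent inhibition from loss of millipolarization.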
# RAD52 inh: inhibitors of human RAD52 DNA annealing. AID 651710. P43351. inhibition, % at 18.7 µM. recombinant RAD52 DNA annealing, FRET fluorescence. 0.46% of 360,000 active;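 active means every replicate showing at least 50% inhibition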
# Target sequence (P43351 whole entry, looked up): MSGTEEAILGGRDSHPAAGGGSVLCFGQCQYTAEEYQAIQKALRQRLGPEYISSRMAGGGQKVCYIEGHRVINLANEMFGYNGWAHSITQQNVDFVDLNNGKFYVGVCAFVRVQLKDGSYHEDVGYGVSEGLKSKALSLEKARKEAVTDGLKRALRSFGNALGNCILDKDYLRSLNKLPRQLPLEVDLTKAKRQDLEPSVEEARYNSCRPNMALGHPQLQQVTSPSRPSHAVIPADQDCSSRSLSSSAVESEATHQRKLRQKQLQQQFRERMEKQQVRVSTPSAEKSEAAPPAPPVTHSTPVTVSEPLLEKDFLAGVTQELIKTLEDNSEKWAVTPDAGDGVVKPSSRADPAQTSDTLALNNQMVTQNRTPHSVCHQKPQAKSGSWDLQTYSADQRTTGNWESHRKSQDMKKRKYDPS
# ERp5 block: inhibitors of human ERp5; 0.05% of 350,000 active; inhibition, % at 9.99 µM; ERp5 insulin aggregation, absorbance 650 nm, 90 min;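 active means mean replicate inhibition above about 25%, with every replicate also reaching it, limit read from the data, passing the limit was not always enough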
# Hits are given with their value; 0 = inactive; - = not tested or not shown; + = active, no number; ! = not active in a repeat. Sampled rows, rich in hits. Any-hit rate of the full collection: about 1%.
SMILES,RAD54 branch,PDI inh,CAL PDZ FP-1,CAL PDZ FP-2,RAD52 inh,ERp5 block
CCn1cc(/C=N\NC(=O)c2csc3ccccc23)c(C)n1,0,0,31.6,-,-,-
CCOC(=O)CC(=O)Nc1nnc(C(C)C)s1,0,0,38,0,-,-
CN1/C(=C/c2cccc[n+]2C)Sc2ccccc21,61.8,0,0,0,0,0
COC(=O)c1ccccc1NC(=O)CCCn1nc(C)c2c(C)n(-c3ccccc3)nc2c1=O,0,0,-,0,0,-
Cc1ccc(S(=O)(=O)Nc2ccc3c(c2)C(=O)N([C@@H](C)CO)C[C@@H](C)[C@@H](CN(C)CC2CCCCC2)OCCCC[C@@H](C)O3)cc1,0,-,-,-,56,0
CCOC(=O)C1CCCN(C(=O)c2ccc3c(=O)n(Cc4ccccc4OC)c(=S)[nH]c3c2)C1 (centres undefined),0,0,32,0,0,0
CC(C)N(C(=O)COC(=O)c1cccc(N(C)C)c1)c1ccccc1,0,0,49,0,0,0
C[C@H](O)C#Cc1cnc2c(c1)C(=O)N([C@H](C)CO)C[C@H](C)[C@H](CN(C)C(=O)Cc1ccccn1)O2,0,-,-,-,0,0
CCOC(=O)C1(C)NC(c2cc(OC)c(OC)c(OC)c2)C2C(=O)N(CC)C(=O)C21 (centres undefined),0,0,67,0,-,-
O=C1NC2(CCCCCC2)N=C1c1ccc(F)cc1,0,0,66,0,-,-
CN(C)C(=O)c1cccc(-c2cnc3c(NC=O)cc(-c4cccc(C(F)(F)F)c4)cn23)c1,0,0,-,-,0,0
O=C(NCCN1CCN(C(=O)c2ccccc2Cl)CC1)C(=O)NCc1ccccc1,0,0,48,0,0,0
COc1ccc(S(=O)(=O)N2CCC(C(=O)NCCC(=O)Nc3cccc(Cl)c3)CC2)cc1,0,0,41,0,0,0
N#CCNC(=O)c1nn2c(C(F)(F)F)cc(-c3ccccc3)nc2c1Br,0,0,74.9,-,0,0
COc1ccc(C2CC(=O)c3c(C)nc(N4CCN(c5ccccc5)CC4)nc3C2)cc1 (centres undefined),0,0,38,0,-,-
CCCNC(=O)C[C@H]1C[C@@H]2c3cc(NC(=O)CC4CC4)ccc3O[C@@H]2[C@H](CO)O1,0,-,-,-,0,0
CCCn1nnnc1SCC(=O)N1CCCCC1,0,0,0,0,0,0
COc1ccc(S(=O)(=O)N(C)C[C@@H]2Oc3ccc(NC(=O)NC4CCCCC4)cc3CC(=O)N([C@@H](C)CO)C[C@@H]2C)cc1,0,-,-,-,0,0
CN1CCCCN2[C@@H](CO)[C@@H](c3ccc(C#Cc4ccccc4F)cc3)[C@@H]2C1,0,-,-,-,71,0
Cc1ccc(-c2cnc3c(c2)C(=O)N([C@H](C)CO)C[C@@H](C)[C@H](CN(C)C(=O)Cc2ccccc2)O3)cc1,0,-,-,-,0,0
COc1ccc(C)cc1N/C(N)=N/c1nc(C)cc(C)n1,-,0,0,0,0,0
O=C(C[C@@H]1CC[C@@H]2[C@H](COC[C@H](O)CN2S(=O)(=O)c2ccc(Oc3ccccc3)cc2)O1)NC1CCC1,0,-,-,-,0,0
O=C(C[C@H]1CC[C@H](NC(=O)c2cccnc2)[C@H](CO)O1)NCCN1CCCCC1,0,-,-,-,0,0
C[C@@H]1CN([C@H](C)CO)C(=O)c2cc(NC(=O)CCC(F)(F)F)ccc2O[C@@H]1CN(C)S(=O)(=O)c1cn(C)cn1,0,-,-,-,0,0
CC[C@]12c3[nH]c4cc(CCC(=O)N(C)C)ccc4c3CCN1C(=O)[C@@H](CC(=O)NCc1ccc(OC)c(OC)c1)C[C@@H]2C(=O)N1CCN(C(=O)c2ccco2)CC1,0,0,0,0,0,0
SMILES,RAD54 branch,PDI inh,CAL PDZ FP-1,CAL PDZ FP-2,RAD52 inh,ERp5 block
C[C@@H]1CN([C@@H](C)CO)C(=O)c2cc(NS(=O)(=O)c3ccc(F)cc3)ccc2O[C@H]1CN(C)CC1CC1,0,-,-,-,0,0
Cn1nc(-c2ccc(Cl)cc2)c2cc(C(=O)NCCCN3CCOCC3)sc21,84,0,0,0,-,-
C[C@@H]1CN([C@@H](C)CO)C(=O)c2cc(-c3cccc(C#N)c3)cnc2O[C@H]1CN(C)Cc1cncnc1,0,-,-,-,0,84
Cn1c(=O)n(C)c2cc(NC(=O)c3ccccc3NS(C)(=O)=O)ccc21,0,0,80,0,0,0
CCOC(=O)C1=C(CC)Nc2ccccc2N/C1=N\S(=O)(=O)c1cccc(C(C)=O)c1,0,0,55.1,0,0,0
CS(=O)(=O)N1C[C@@H](O)COC[C@@H]2O[C@H](CC(=O)NCc3ccc(-c4ccccc4)cc3)CC[C@H]21,0,-,-,-,0,0
O=C(COC(=O)c1cc(=O)c2ccccc2o1)NCc1ccccc1,0,0,50,0,0,0
CC(C)(C(=O)Nc1nccs1)c1ccccc1,0,0,66,0,0,0
CN(C)c1ccc(/C=C/c2ccc3ccccc3n2)cc1,0,0,100,0,0,0
CCOC(=O)C1=C(C)NC(C)=C(C(=O)OCC)C1c1ccc(C)o1,-,0,74,0,0,0
C[C@H]1CN([C@@H](C)CO)S(=O)(=O)c2ccc(C#CCN(C)C)cc2O[C@H]1CN(C)C(=O)C1CCCCC1,0,-,-,-,0,0
Cc1ccc(OCC(=O)Nc2cc(NC(=O)COc3ccc(C)cc3)cc(C(=O)O)c2)cc1,0,0,0,0,0,0
CN(C)CC#Cc1ccc([C@@H]2[C@@H](CO)N3CCCCN(C(=O)Nc4ccccc4F)C[C@@H]23)cc1,0,-,-,-,53.6,0
O=C(O)/C=C/C(=O)Nc1ccc2c(c1)C(=O)c1ccccc1C2=O,-,0,97.8,0,0,0
O=C(COC(=O)c1ccc(Br)o1)NCc1ccc(F)cc1,0,0,0,0,0,0
COc1cccc(NC(=O)N(C)C[C@H]2Oc3ncc(/C=C/c4ccccc4)cc3C(=O)N([C@@H](C)CO)C[C@H]2C)c1,0,-,-,-,0,0
C[C@@H]1CN([C@H](C)CO)C(=O)c2cc(NC(=O)c3ccncc3)ccc2O[C@H]1CN(C)Cc1ccc(C(=O)Nc2ccccc2N)cc1,-,-,-,-,0,0
Cc1ccc(S(=O)(=O)N2C[C@H](O)COC[C@H]3O[C@H](CC(=O)NCC4CCCCC4)CC[C@@H]32)cc1,0,-,-,-,65,0
C[C@H](CO)N1C[C@H](C)[C@@H](CN(C)CC2CC2)OCCCC[C@H](C)Oc2ccc(NC(=O)Nc3ccc4c(c3)OCO4)cc2C1=O,0,-,-,-,0,0
Cc1ccc2ccc(C(Nc3cccc(C(F)(F)F)c3)c3cccnc3)c(O)c2n1 (centres undefined),0,0,43,0,0,0
CO[C@H]1CN(C)C(=O)c2cc(NC(=O)Nc3ccccc3Cl)ccc2OC[C@H](C)NC[C@@H]1C,0,-,-,-,0,0
COc1ccc(NC(=O)N2[C@@H]3CNC[C@H]2C3c2ccc(-c3ccccc3C)cc2)cc1 (some centres undefined),-,-,-,-,64!,0
COCCNc1nc2cc(-c3ccc(F)cc3)sc2c(=O)n1C,0,0,-,-,0,0
C[C@@H]1CN([C@H](C)CO)C(=O)c2cc(C#CC(C)(C)O)cnc2O[C@H]1CN(C)C(=O)CN(C)C,0,-,-,-,0,0
N=c1c2c(ncn1CCCO)Oc1cc(O)ccc1C2c1ccccc1 (centres undefined),0,0,39,0,0,0
O=C(NCCc1ccncc1)[C@H]1[C@H](CO)[C@H]2Cn3c(ccc(-c4ccncc4)c3=O)[C@H]2N1C(=O)C1CC1,0,-,-,-,0,0
